NR1D1 modulator – modulators of Rev-erb alpha DNA binding, primary screen, biochemical, FITC-DNA, fluorescence polarization, uHTS; Nuclear receptor subfamily 1 group D member 1 (Homo sapiens), P20393; Rev-erbα–FITC-DNA binding, 90 min; activity, % at 10 µM; hit rate 0.79% among 370,000; AID 1259318, 2017;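 active = activity above about 14%, limit read from the data; passing the limit was not always enough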;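 also: 0% = DMSO wells with 35 nM protein and 100% = DMSO wells with 750 nM protein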
NR2E3 ag-1 – inhibitors of NR2E3-RetCOR corepressor binding, primary screen, NR2E3 agonist project, biochemical, TR-FRET, GST-NR2E3, biotin-RetCOR | inhibition of corepressor binding, % at 4.78 µM | hit rate 0.12% among 320,000 | AID 2300, 2010 | 1536-well;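 active = percent inhibition above the cutoff of mean plus 3 SD of all tested compounds, set per screening campaign, cut at about 20% in these data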;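 also: 0% = DMSO wells and 100% = biotin wells as full block of FRET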
Target sequence (Q9Y5X4 whole entry, looked up): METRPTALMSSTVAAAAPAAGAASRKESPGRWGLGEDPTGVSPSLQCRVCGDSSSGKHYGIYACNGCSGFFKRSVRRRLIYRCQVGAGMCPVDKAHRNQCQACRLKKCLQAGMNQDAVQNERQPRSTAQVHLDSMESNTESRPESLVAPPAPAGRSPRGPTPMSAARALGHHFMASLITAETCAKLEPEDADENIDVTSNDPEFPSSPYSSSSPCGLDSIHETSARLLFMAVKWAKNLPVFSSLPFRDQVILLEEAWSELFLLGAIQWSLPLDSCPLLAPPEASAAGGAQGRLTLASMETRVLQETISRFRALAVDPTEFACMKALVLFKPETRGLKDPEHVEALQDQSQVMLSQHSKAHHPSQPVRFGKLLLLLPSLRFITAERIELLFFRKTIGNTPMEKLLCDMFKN
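Assay system: NR2E3–RetCOR corepressor complex. Quantity: 1.35 nM GST-NR2E3. Buffer or medium: pH 7.5 Tris-based buffer. Reagent: biotinylated RetCOR corepressor at 7 nM final. Schedule: 5 h at 4 °C. Detection: TR-FRET, emission read at 617 and 671 nm. Replicates: one well per compound, singlicate testing.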
PG9 binder – binders of HIV-1 gp120 antibody PG9, primary screen, biochemical, TR-FRET; HIV-1 gp120 / PG9 antibody interaction; TR-FRET gp120-PG9 antibody binding; inhibition, % at 6.7 µM; hit rate 0.43% among 360,000; in the data active = inhibition above about 8.5%
NR2E3 ag-2 – NR2E3 agonists in two-hybrid cells, primary screen, cell-based, luminescence, CHO-S, Gal4-NCOR/VP16-NR2E3; Photoreceptor-specific nuclear receptor (Homo sapiens), Q9Y5X4; luciferase; inhibition of corepressor binding, % at 3.98 µM; hit rate 0.35% among 360,000;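 active = inhibition above the mean of all tested compounds plus 3 SD, cut at about 70% in these data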;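 also: 0% = DMSO with NR2E3 transfected cells and 100% = cells lacking NR2E3 construct; higher means lower luciferase signal from less NR2E3 corepressor binding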
NR2E3 ag confirm – NR2E3 agonist confirmation in cells, cell-based, luminescence, CHO-S two-hybrid; shares compounds with NR2E3 ag-2; CHO-S mammalian two-hybrid NR2E3-NCOR, luciferase luminescence; inhibition, % at 3.98 µM; hit rate 51% among 2,300;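 active = average inhibition above a cutoff equal to the mean inhibition of all tested compounds plus one SD, cut at about 70% in these data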;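 also: 0% = DMSO in NR2E3 cells and 100% = DMSO in cells lacking NR2E3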
GAL4-VP16 luc – GAL4-VP16 reporter modulators, confirmation, counter-screen for NR2E3 agonist project, cell-based, luminescence, CHO-S, high throughput; shares compounds with NR2E3 ag-2; CHO-S GAL4-VP16 luciferase reporter; inhibition, % at 3.98 µM; hit rate 29% among 2,300;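 active = mean inhibition above a cutoff equal to the average over all tested compounds plus one standard deviation, cut at about 70% in these data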;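 also: luciferase from a UAS reporter driven by GAL4-VP16 transactivation; 0% = DMSO with VP16-transfected cells and 100% = DMSO with cells lacking VP16; higher means less reporter light so more repression of VP16 activity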
The depositor's hits bear a star; . = no result given. Shown are actives, neighbours in structure and some others; about 1.5% of the full set was active somewhere.

SMILES | NR1D1 modulator | NR2E3 ag-1 | PG9 binder | NR2E3 ag-2 | NR2E3 ag confirm | GAL4-VP16 luc
Cc1ccnc2c1ccc1cccnc12 | 1.4 | . | 0.5 | 74.3* | 17.3 | -10.7
Cc1ccc(Cl)cc1N1CCN(S(=O)(=O)c2c(C)nc3scc(C)n3c2=O)CC1 | -5.1 | 1.3 | -0.5 | -18.3 | . | .
CCCCCCCCN1C(=O)[C@@H](CC(=O)N2CCCC2)C[C@@]2(C(=O)OC)C1=C[C@H](COCc1ccccc1)O[C@@H]2C | -9.8 | . | . | . | . | .
CC(COc1cccc(Cl)c1)CN1CCC(C(O)(c2ccccc2)c2ccccc2)CC1 (stereo not given) | -0.1 | . | . | . | . | .
CSc1ccccc1-c1nnc(-c2ccc(Cl)cc2Cl)o1 | 13.4 | 3.4 | 1.3 | -74.8 | . | .
COCCCNC(=O)C[C@H]1C[C@@]2(C(=O)OC)C(=C[C@H](COCc3ccccc3)O[C@@H]2C)N(Cc2ccc(Cl)cc2Cl)C1=O | 3.2 | . | . | . | . | .
COc1ccc(C(=O)OCCCN(C)C2CN(Cc3cn(Cc4ccccc4Cl)nn3)S(=O)(=O)C2)cc1OC (stereo not given) | -2.8 | . | . | . | . | .
COc1ccccc1NC(=O)C1CCCN(S(=O)(=O)c2ccc3[nH]c(=O)ccc3c2)C1 (stereo not given) | -2.1 | 1.2 | -0.1 | -26.2 | . | .
O=C(C[C@@H]1CC[C@@H]2[C@H](COC[C@H](O)CN2Cc2cccc(C(F)(F)F)c2)O1)NCc1ccc(Cl)cc1 | -2.5 | . | 2.3 | . | . | .
O=C(Nc1ccccc1)C1Cc2c(-c3cccc(F)c3)ccnc2O1 (stereo not given) | -5.1 | . | -2.6 | -21.8 | . | .
O=C(CSc1nc2ccccc2s1)Nc1ccc(N2CCOCC2)c(Cl)c1 | 0.3 | -0.8 | -1.7 | -12.5 | . | .
COc1ccc(C2CCc3cc4c(cc3C2=NO)OCO4)cc1OC (stereo not given) | -2.0 | . | -1.9 | 67.2 | 39.1 | 44.4
Cc1cccc(NC(=O)CSc2nc3ccccc3c(=O)n2C)c1C | 4.1 | . | 1.6 | 81.3* | 90.6* | 80.5*
Cc1cc(C(=O)OCC(=O)Nc2ccc(F)cc2)c(C)o1 | 4.6 | 1.2 | 0.8 | 73.7* | -13.1 | 11.2
CC(C)CC(=O)NC(=S)Nc1ccc(N2CCN(C(=O)c3cccs3)CC2)cc1 | 2.0 | -0.2 | -0.7 | 64.9 | 85.0* | 67.6
CCn1c(SCC(=O)Nc2ccc(C(C)C)cc2)nnc1-c1ccc(C(C)(C)C)cc1 | 3.0 | . | . | . | . | .
CC(=O)NC(c1ccccc1)c1cc([N+](=O)[O-])c2cccnc2c1O (stereo not given) | 4.5 | -8.2 | 0.1 | 57.2 | 93.7* | 30.7
COc1ccc(NS(=O)(=O)c2ccc(-c3cnc(C4CC4)o3)cc2)cc1OC | 6.0 | -0.1 | -1.9 | 104.0* | 94.1* | 85.1*
O=C(Cc1ccc(-c2ccccc2)cc1)Nc1ccccn1 | 6.5 | 2.8 | 1.7 | 72.3* | 69.3 | -12.8
Cc1ccc(NC(=O)c2cc(C)n(-c3cccc(C)c3)c2C)cc1 | 2.8 | -1.3 | -0.4 | 18.0 | . | .
O=C(Nc1cccc(OC(F)(F)F)c1)C1Cc2c(-c3ccc4c(c3)OCO4)ccnc2O1 (stereo not given) | -2.6 | . | -0.8 | 80.8* | 81.8* | 19.4
O=C(CSc1nc2ncc(Br)cc2[nH]1)Nc1ccccc1-c1ccccc1 | 5.0 | 3.2 | -2.4 | -5.9 | . | .
COC(=O)[C@]12C[C@H](CC(=O)NCCC(C)C)C(=O)N(CCC3=CCCCC3)C1=C[C@H](C(C)(C)C)O[C@@H]2C | 0.3 | . | 0.1 | . | . | .
Cc1ccc(-c2nnn(CC(=O)N(c3ccccc3F)C(C(=O)NCC3CCCO3)c3c[nH]c4ccccc34)n2)cc1 (stereo not given) | -2.7 | 2.0 | -1.7 | -4.9 | . | .
Cc1ccc(C)c(S(=O)(=O)N2CCN(C(=O)C3CCN(c4ncnc5sc(C)c(C)c45)CC3)CC2)c1 | -2.7 | 3.4 | 0.4 | 78.1* | 67.4 | 62.6
SMILES | NR1D1 modulator | NR2E3 ag-1 | PG9 binder | NR2E3 ag-2 | NR2E3 ag confirm | GAL4-VP16 luc
Cc1cc(C)c(C#N)c(SCC(=O)Nc2cc(C)on2)n1 | 6.1 | . | -0.1 | -63.8 | . | .
CSc1ccc(C(=O)C2CCCN(C(=O)CCc3c(C)nn(C)c3C)C2)cc1 (stereo not given) | -1.6 | 3.2 | -0.3 | 56.4 | 45.2 | 43.2
Cc1ccc(NS(=O)(=O)c2ccc(-c3cnc(C4CC4)o3)cc2)c(C)c1 | 7.2 | 2.3 | 0.5 | 78.8* | 56.4 | 33.9
Cc1cccc(NS(=O)(=O)c2ccc(C3CCCCC3)cc2)c1 | 2.4 | 2.8 | -0.4 | 70.2* | 93.5* | 79.1*
CN(Cc1ccc(F)cc1)C(=O)c1cccc(S(=O)(=O)N2CCN(c3ccc(F)cc3)CC2)c1 | 7.8 | -2.0 | 0.5 | 60.3 | 38.0 | 30.5
Clc1cccc(CNc2nc(-c3ccccn3)nnc2-c2ccccc2)c1 | -9.5 | . | . | . | . | .
COc1ccc(CN2C3=NC(c4ccccc4)CC(=O)N3/C(=C\c3ccccc3)C2c2ccccc2)c(OC)c1 (stereo not given) | 0.4 | . | . | . | . | .
COc1ccc(C(=O)Nc2cnn(Cc3ccc(Cl)cc3)c2)cc1OC | 0.0 | -0.4 | -0.9 | 63.3 | 63.3 | 10.8
CCCC/C=C1/[C@H](c2ccc(Cl)cc2)N(Cc2ccc3c(c2)OCO3)C2=N[C@H](c3ccccc3)CC(=O)N21 | -2.5 | . | . | . | . | .
O=[N+]([O-])c1ccc(O)c(C2CCCCC2)c1 | -1.8 | . | -0.3 | 99.0* | 99.1* | 92.1*
C=CC[n+]1c(/C=C2\C=Cc3cc(C)ccc3N2CC)ccc2ccccc21 | -4.6 | 0.3 | -6.9 | 89.8* | 98.4* | 90.6*
Cc1[nH]c(-c2ccc(F)cc2)cc1C(=O)N1CCN(c2cccc(Cl)c2)CC1 | 1.7 | . | -0.6 | -6.3 | . | .
COc1cccc(C(=O)c2sc(NC(C)C)nc2N)c1 | -4.8 | 2.1 | 0.8 | 93.5* | 94.2* | 50.0
O=S(=O)(Nc1ccc(F)cc1Cl)c1ccc(-c2cnc(C3CC3)o2)cc1 | -1.0 | -1.8 | -2.0 | 70.5* | 66.3 | 45.6
CCCCCc1c(-c2ccccc2OC)ncn1CCc1ccccc1OC | 0.0 | . | -0.7 | 65.8 | 61.6 | 30.2
N#Cc1cc2c(nc1SCC(=O)N1CCOCC1)CCCCC2 | -3.1 | 4.8 | -0.1 | 72.8* | 28.8 | -0.2
Cc1cccc(C2(c3cccc(C)c3)CC2C(=O)Nc2ccc([N+](=O)[O-])cc2O)c1 (stereo not given) | 2.7 | -4.0 | 1.2 | 86.3* | 74.0* | 66.9
COc1ccc(COC(=O)c2cc([N+](=O)[O-])ccc2N2CCOCC2)cc1F | 0.1 | -2.7 | -0.5 | 48.4 | 15.3 | 28.3
C=CCN1[C@@H](C)COc2cc(N3CCSCC3)ccc2S1(=O)=O | 0.7 | . | . | . | . | .
CCCC(=O)OC12CCCN(C1)/C(=C/c1cccc(OC)c1)C2 (stereo not given) | 4.6 | . | . | . | . | .
